Test results reported in ChEMBL document CHEMBL3600342, “Fragment-Based Drug Discovery Targeting Inhibitor of Apoptosis Proteins: Discovery of a Non-Alanine Lead Series with Dual Activity Against cIAP1 and XIAP” (J Med Chem, 2015).
The source made the active and inactive calls. No cut-off for these calls is given here.

How the values were obtained:
[1] = target: T1, E3 ubiquitin-protein ligase XIAP (Homo sapiens, UniProt P98170); test: Antagonist activity at XIAP-BIR3 domain (unknown origin) assessed as inhibition of interaction with SMAC at 5 mM by fluorescence polarization assay relative to control
T1 sequence (P98170 whole entry, the tested form may be a part): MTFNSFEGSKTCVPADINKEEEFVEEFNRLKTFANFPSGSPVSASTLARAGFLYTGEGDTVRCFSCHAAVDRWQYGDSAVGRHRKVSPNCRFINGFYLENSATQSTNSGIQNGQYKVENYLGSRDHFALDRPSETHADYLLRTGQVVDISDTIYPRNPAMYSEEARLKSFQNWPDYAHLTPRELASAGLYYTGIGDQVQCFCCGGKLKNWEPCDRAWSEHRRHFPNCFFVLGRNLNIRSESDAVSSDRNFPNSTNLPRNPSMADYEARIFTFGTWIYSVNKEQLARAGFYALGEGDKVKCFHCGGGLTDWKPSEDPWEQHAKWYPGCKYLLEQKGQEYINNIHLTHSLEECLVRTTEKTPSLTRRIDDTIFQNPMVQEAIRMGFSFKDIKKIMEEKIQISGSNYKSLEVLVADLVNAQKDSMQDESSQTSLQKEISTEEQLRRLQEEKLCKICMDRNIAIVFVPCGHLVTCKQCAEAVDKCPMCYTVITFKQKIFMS
Method in brief: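 Competitive FP binding of a SMAC-derived fluorescent tracer, AbuRPFK(5&6FAM)-amide (5 nM), to XIAP-BIR3 (20 nM). Compound was tested at 5 mM and equilibrated at room temperature. Polarization was read at ex 485/em 538 nm and reported as percent inhibition, mean of at least two runs.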

[2] = target: Baculoviral IAP repeat-containing protein 2 (Homo sapiens) (UniProt Q13490); test: Antagonist activity at cIAP1-BIR3 domain (unknown origin) assessed as inhibition of interaction with SMAC at 5 mM by fluorescence polarization assay relative to control
Sequence of Baculoviral IAP repeat-containing protein 2 (Homo sapiens) (Q13490 whole entry, the tested form may be a part): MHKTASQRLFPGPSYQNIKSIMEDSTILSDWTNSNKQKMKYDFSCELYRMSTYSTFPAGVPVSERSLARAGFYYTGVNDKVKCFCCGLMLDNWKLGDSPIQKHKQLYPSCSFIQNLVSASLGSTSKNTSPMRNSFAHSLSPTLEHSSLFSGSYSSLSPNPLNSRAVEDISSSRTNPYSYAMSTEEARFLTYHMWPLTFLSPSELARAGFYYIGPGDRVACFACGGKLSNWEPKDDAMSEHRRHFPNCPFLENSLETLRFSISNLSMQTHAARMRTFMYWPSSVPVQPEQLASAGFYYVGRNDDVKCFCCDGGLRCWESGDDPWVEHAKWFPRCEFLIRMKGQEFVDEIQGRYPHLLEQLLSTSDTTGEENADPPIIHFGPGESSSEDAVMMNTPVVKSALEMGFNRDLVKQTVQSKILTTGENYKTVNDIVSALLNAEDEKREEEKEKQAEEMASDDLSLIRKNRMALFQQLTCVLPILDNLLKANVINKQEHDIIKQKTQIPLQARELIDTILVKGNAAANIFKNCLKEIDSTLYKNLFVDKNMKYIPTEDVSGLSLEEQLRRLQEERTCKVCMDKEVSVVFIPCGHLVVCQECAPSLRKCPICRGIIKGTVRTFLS
Method in brief: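 Competitive FP assay: cIAP1-BIR3 (4 nM) with a 2 nM SMAC-derived FAM peptide tracer, AbuRPFK(5&6FAM)-amide. Compound was tested at 5 mM. Polarization was read at ex 485/em 538 nm and expressed as percent inhibition, mean of at least two runs.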

Mus musculus [3] = test: Reduction of cIAP1 level in human MDA-MB-231 cells xenografted in Balb/c SCID mouse at 100 mg/kg, ip measured after 1 hr by MSD plate-based method relative to vehicle-treated control; assay type: functional, organism-based
MDA-MB-231 [4] = test: Antitumor activity against human MDA-MB-231 cells xenografted in Balb/c SCID mouse assessed as tumor growth inhibition at 100 mg/kg, ip bid measured every 3 days
Mus musculus [5] = test: Reduction of cIAP1 level in human MDA-MB-231 cells xenografted in Balb/c SCID mouse at 100 mg/kg, ip measured after 1 to 6 hrs by Western blot analysis relative to vehicle-treated control; assay type: functional, organism-based
Method in brief: (§1)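 Male Balb/c scid mice bearing MDA-MB-231 tumors received a single 100 mg/kg i.p. dose in 10% DMSO/90% saline (freebase equivalent). Tumors were harvested at 1, 6 and 24 h and snap frozen. Lysates were ground under liquid nitrogen in Triton lysis buffer with NaF/Na3VO4, and equal protein was run on SDS-PAGE. Blots were probed for cIAP1, XIAP, cleaved PARP and cleaved caspase-3, with infrared detection; comparison against vehicle-dosed tumors.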

Mus musculus [6] = test: Toxicity in Balb/c SCID mouse xenografted with human MDA-MB-231 cells assessed as effect on body weight at 100 mg/kg, ip bid measured everyday during compound dosing; conditions: in vivo
HCT-116 = test: cells; conditions: Homo sapiens, HCT-116, 72 h
EVSA-T = test: cells; conditions: Homo sapiens, 72 h
Mus musculus [7] = test: Increase in cleaved PARP level in human MDA-MB-231 cells xenografted in Balb/c SCID mouse at 100 mg/kg, ip measured after 1 to 24 hrs by Western blot analysis; assay type: functional, organism-based; method in brief: as §1
MDA-MB-231 [8] = test: cells; conditions: Homo sapiens, MDA-MB-231, 72 h
Mus musculus [9] = test: Reduction of XIAP level in human MDA-MB-231 cells xenografted in Balb/c SCID mouse at 100 mg/kg, ip measured after 1 to 24 hrs by Western blot analysis; assay type: functional, organism-based; method in brief: as §1
Mus musculus [10] = test: Reduction of cIAP1 level in human MDA-MB-231 cells xenografted in Balb/c SCID mouse at 100 mg/kg, ip measured after 24 hrs by Western blot analysis; assay type: functional, organism-based; method in brief: as §1
Mus musculus [11] = test: Increase in cleaved caspase-3 level in human MDA-MB-231 cells xenografted in Balb/c SCID mouse at 100 mg/kg, ip measured after 1 to 24 hrs by Western blot analysis; assay type: functional, organism-based; method in brief: as §1
[12] = target: T1, E3 ubiquitin-protein ligase XIAP; test: Antagonist activity at XIAP-BIR3 domain (unknown origin) assessed as inhibition of interaction with SMAC at 495 uM by fluorescence polarization assay relative to control
[13] = target: T1, E3 ubiquitin-protein ligase XIAP; test: Antagonist activity at XIAP-BIR3 domain (unknown origin) assessed as inhibition of interaction with SMAC at 155 uM by fluorescence polarization assay relative to control
[14] = target: T1, E3 ubiquitin-protein ligase XIAP; test: Antagonist activity at XIAP-BIR3 domain (unknown origin) assessed as inhibition of interaction with SMAC at 1 mM by fluorescence polarization assay relative to control
[15] = target: T1, E3 ubiquitin-protein ligase XIAP; test: Antagonist activity at XIAP-BIR3 domain (unknown origin) assessed as inhibition of interaction with SMAC at 1000 uM by fluorescence polarization assay relative to control
MDA-MB-231 [16] = test: Antitumor activity against human MDA-MB-231 cells xenografted in Balb/c SCID mouse assessed as tumor growth inhibition at 100 mg/kg, po qd measured every 3 days; assay type: functional, organism-based
Method in brief: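 Balb/c scid mice were inoculated s.c. with 5 x 10^6 MDA-MB-231 cells and dosing began when group (n=8) mean tumor volume reached 100 mm³. Arms: 100 mg/kg i.p. b.i.d., 100 mg/kg p.o. q.d., or vehicle. Tumor volume (length x width x width x 0.5) measured every 3 days; body weight recorded daily.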

[17] = target: Baculoviral IAP repeat-containing protein 2 (Homo sapiens) (UniProt Q13490); test: Antagonist activity at cIAP1-BIR3 domain (unknown origin) assessed as inhibition of interaction with SMAC at 0.01 uM by fluorescence polarization assay relative to control
[18] = target: T1, E3 ubiquitin-protein ligase XIAP; test: Antagonist activity at full-length FLAG-tagged XIAP (unknown origin) transfected in HEK293 cells assessed as inhibition of interaction with caspase 9 after 2 hrs by immunoprecipitation assay; assay type: cell-based
[19] = target: T1, E3 ubiquitin-protein ligase XIAP; conditions: 0.05 uM

`Brc1cnn(C2CCNCC2)c1` was tested, and the inhibition [1] was 33% and the inhibition [2] was 55%.
`COC[C@H]1CN[C@H](C)CN1CC(=O)N1CC(C)(C)c2cnc(Cc3ccccc3)cc21` was tested, and the Activity (Mus musculus [3]) was “Active”, the TGI (MDA-MB-231 [4]) was “Active” and the Activity (Mus musculus [5]) was “Active”. For the same molecule, the Activity (Mus musculus [6]) was “Non-toxic”, the EC50 (HCT-116) was > 10000 nM and the EC50 (EVSA-T) was 100 nM. For the same molecule, the Activity (Mus musculus [7]) was “Active”, the EC50 (MDA-MB-231 [8]) was 590 nM and the Activity (Mus musculus [9]) was “inactive”. The Activity (Mus musculus [10]) was “inactive” and the Activity (Mus musculus [11]) was “Active”.
Molecule `O=C(CN1CCNCC1)N1CCCCC1` has an inhibition [1] of 38% and an inhibition [2] of 16%.
For `C[C@@H]1CN(CC(=O)N2CCc3ccccc32)CCN1`, the inhibition [12] was 52%.
`COc1ccc2c(c1)N(C(=O)CN1CCN[C@H](C)C1)CC2` gave an inhibition [13] of 49%.
Work on `C[C@@H]1CN(CC(=O)N2CCc3ccc(N)cc32)CCN1` yielded an inhibition [14] of 56% and an inhibition [15] of 56%.
For `CN[C@@H](C)C(=O)N[C@H]1CN(C(=O)CC(C)C)CC[C@H]2CC[C@@H](C(=O)NC(c3ccccc3)c3ccccc3)N2C1=O` [XEVINAPANT], the TGI (MDA-MB-231 [16]) was “Active”, the EC50 (HCT-116) was > 10000 nM and the inhibition [17] was 98%. For the same molecule, the EC50 (EVSA-T) was 2.1 nM, the EC50 [18] was 34 nM and the EC50 (MDA-MB-231 [8]) was 19 nM. The inhibition [19] was 70%.
